Results from different studies.
Lines come from different studies, so protocols differ.
MAL12: Alpha-glucosidase MAL12 (MAL12, Saccharomyces cerevisiae S288c, UniProt P53341)
rep main protease: Replicase polyprotein 1ab, main protease (rep, Severe acute respiratory syndrome coronavirus 2, UniProt P0DTD1)
ADRA1A: Alpha-1A adrenergic receptor (ADRA1A, Homo sapiens, UniProt P35348)
HRH2: Histamine H2 receptor (HRH2, Homo sapiens, UniProt P25021)

C[C@H]1O[C@H](O[C@H]2[C@H](O)[C@@H](O)[C@@H](O[C@H]3[C@H](O)[C@@H](O)C(O)O[C@@H]3CO)O[C@@H]2CO)[C@H](O)[C@@H](O)[C@@H]1N[C@H]1C=C(CO)[C@@H](O)[C@H](O)[C@H]1O (stereo partly drawn)
inhibition (MAL12; enzyme activity, inhibitor, absorbance; 774.5 µM): 63.9%

COc1ccc(-c2cc(=O)c3c(O)cc(OC)cc3o2)cc1
inhibition (rep main protease; enzyme activity, inhibitor; 100 µM): 10.6%

O=c1c(O)c(-c2ccc(O)cc2)oc2c(O)c(O)cc(O)c12
kinact/KI (rep main protease; enzyme activity, inhibitor): 20.3 M⁻¹ s⁻¹

COc1cc(O)c2c(c1)O[C@H](c1ccccc1)CC2=O
inhibition (rep main protease; enzyme activity, inhibitor; 100 µM): 7.82%

[2H]c1c([2H])c([C@]2([2H])CCCN2C(=O)C(C)(C)Oc2ccc3cn[nH]c3c2)c([2H])c([2H])c1C([2H])([2H])[2H]
remaining binding (Homeodomain-interacting protein kinase 4 (HIPK4, Homo sapiens, UniProt Q8NE63); binding, competition with immobilised ligand; 1 µM): 59%

COc1cc2c3c(c1OC)-c1c(cccc1OC)CC3N(C)CC2 (racemic)
inhibition (ADRA1A; ligand displacement, radioligand; 10 µM): 65%

COc1cc(O)c2c(=O)c(OC)c(-c3ccc(OC)c(OC)c3)oc2c1
inhibition (rep main protease; enzyme activity, inhibitor; 10 µM): 5.84%

CCOC(=O)Cc1c2c3c(cc(OC)c(OC)c3c3cc(OC)c(OC)cc13)CCN2C
inhibition (ADRA1A; ligand displacement, radioligand; 10 µM): 13%

O=c1c(O)c(-c2cc(O)c(O)c(O)c2)oc2cc(O)cc(O)c12
inhibition (rep main protease; enzyme activity, inhibitor; 100 µM): 100%

CN1CCC[C@H]1c1cccnc1
inhibition (HRH2; ligand displacement; 50 µM): 3.47%

O=C(O[C@@H]1Cc2c(O)cc(O)cc2O[C@@H]1c1ccc(O)c(O)c1)c1cc(O)c(O)c(O)c1
kinact (rep main protease; enzyme activity, inhibitor): 1.83e-05 s⁻¹

COc1cc2c(cc1OC)-c1c(OC)c(OC)cc3c1[C@H](C2)N(C)CC3 (racemic)
inhibition (ADRA1A; ligand displacement, radioligand; 10 µM): 69%

CN1C(=S)N(c2ccccc2)C(=O)/C1=C1/C(=O)N(C)c2ccc(Cl)cc21
inhibition (MAL12; enzyme activity, inhibitor, absorbance; 200 µM): 54.2%

CC(C)CC(=O)OC[C@H]1O[C@@](C#N)(c2ccc3c(N)ncnn23)[C@H](O)[C@@H]1O
inhibition (HRH2; cell-free assay; 20 µM): 3%

CCc1ccc(N2C(=O)/C(=C3/C(=O)N(C)c4ccc(Cl)cc43)NC2=S)cc1
inhibition (MAL12; enzyme activity, inhibitor, absorbance; 25 µM): 14.6%

c1cncc([C@@H]2CCCN2)c1
inhibition (HRH2; ligand displacement; 50 µM): -6.37%

O=C(O)c1cc(O)c(O)c(O)c1
kinact/KI (rep main protease; enzyme activity, inhibitor): 205 M⁻¹ s⁻¹

CN1C(=O)/C(=N\Nc2ncc(-c3cc4ccccc4oc3=O)s2)c2cc(Cl)ccc21
inhibition (MAL12; enzyme activity, inhibitor, absorbance; 100 µM): 48.3%
